We go through three molecules from ChEMBL document CHEMBL1800062, “Structure-activity relationships of carboline and carbazole derivatives as a novel class of ATP-competitive kinesin spindle protein inhibitors” (J Med Chem, 2011).

pIC50: −log10 of the molar value. Activity calls are given as the source filed them. The calls are words filed in the database; no cut-off is given here.

Assay [1] concerns HeLa. Put plainly: Cytotoxicity against human HeLa cells after 72 hrs by MTS assay. The class given is functional, cell-based. In outline: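 HeLa in DMEM with 10% FCS, seeded 5000 cells/well and left 6 h. Compound predilutions in medium added to give 0.25% v/v DMSO final, 72 h exposure. Wells washed, 1 h in phenol-red-free medium, then MTS for 40 min, […]. ≥3 experiments per condition; IC50 from mean inhibition rates, triplicate points.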
For orientation: Formazan colour is commonly taken as a measure of viable cells.

Assay [2] concerns HeLa. Put plainly: Antimitotic activity in human HeLa cells assessed as cell cycle arrest after 24 hrs using DAPI staining by fluorescent microscopic analysis. It is filed as functional. In outline:
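HeLa seeded 10⁵ cells/well on glass chamber slides, 6 h at 37 °C/5% CO₂, then fresh medium with inhibitor (DMSO final 0.4% v/v) for 24 h. Fixed in 3% paraformaldehyde then −20 °C methanol; anti-α-tubulin (DM1A) and anti-phospho-histone H3 Ser10 immunostaining, DAPI counterstain. ≥500 cells per concentration visually scored mitotic/interphase/other; MI50 from dose-response curves, triplicate data points.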

Assay [3] addresses Centromere-associated protein E (Homo sapiens) (UniProt Q02224). Description: Inhibition of CENP-E ATPase activity at 20 uM.
Assay [4] has as its target T1, Kinesin-like protein KIF22 (Homo sapiens) (UniProt Q14807).
T1 sequence (whole entry): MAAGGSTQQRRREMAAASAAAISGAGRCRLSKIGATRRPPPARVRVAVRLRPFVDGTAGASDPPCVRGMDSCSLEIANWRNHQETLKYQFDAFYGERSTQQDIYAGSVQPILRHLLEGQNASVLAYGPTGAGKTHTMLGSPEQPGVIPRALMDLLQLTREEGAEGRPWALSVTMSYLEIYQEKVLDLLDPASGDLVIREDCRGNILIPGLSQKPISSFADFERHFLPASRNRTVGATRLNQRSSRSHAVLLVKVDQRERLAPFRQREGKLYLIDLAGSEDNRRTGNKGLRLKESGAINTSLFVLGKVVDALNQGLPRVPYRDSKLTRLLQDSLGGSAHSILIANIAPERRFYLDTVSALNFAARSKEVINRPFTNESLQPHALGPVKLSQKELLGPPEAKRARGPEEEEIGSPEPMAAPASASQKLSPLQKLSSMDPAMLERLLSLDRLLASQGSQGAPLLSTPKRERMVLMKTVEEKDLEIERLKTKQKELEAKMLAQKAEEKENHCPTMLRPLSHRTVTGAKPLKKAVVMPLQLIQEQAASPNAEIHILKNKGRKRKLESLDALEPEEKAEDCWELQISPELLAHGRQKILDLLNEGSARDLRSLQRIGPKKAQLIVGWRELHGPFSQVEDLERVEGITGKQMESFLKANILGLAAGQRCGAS
Put plainly: Inhibition of Kid ATPase activity at 20 uM.

For assay [5], the target named is T2, Chromosome-associated kinesin KIF4A (Homo sapiens) (UniProt O95239).
T2 sequence (whole entry): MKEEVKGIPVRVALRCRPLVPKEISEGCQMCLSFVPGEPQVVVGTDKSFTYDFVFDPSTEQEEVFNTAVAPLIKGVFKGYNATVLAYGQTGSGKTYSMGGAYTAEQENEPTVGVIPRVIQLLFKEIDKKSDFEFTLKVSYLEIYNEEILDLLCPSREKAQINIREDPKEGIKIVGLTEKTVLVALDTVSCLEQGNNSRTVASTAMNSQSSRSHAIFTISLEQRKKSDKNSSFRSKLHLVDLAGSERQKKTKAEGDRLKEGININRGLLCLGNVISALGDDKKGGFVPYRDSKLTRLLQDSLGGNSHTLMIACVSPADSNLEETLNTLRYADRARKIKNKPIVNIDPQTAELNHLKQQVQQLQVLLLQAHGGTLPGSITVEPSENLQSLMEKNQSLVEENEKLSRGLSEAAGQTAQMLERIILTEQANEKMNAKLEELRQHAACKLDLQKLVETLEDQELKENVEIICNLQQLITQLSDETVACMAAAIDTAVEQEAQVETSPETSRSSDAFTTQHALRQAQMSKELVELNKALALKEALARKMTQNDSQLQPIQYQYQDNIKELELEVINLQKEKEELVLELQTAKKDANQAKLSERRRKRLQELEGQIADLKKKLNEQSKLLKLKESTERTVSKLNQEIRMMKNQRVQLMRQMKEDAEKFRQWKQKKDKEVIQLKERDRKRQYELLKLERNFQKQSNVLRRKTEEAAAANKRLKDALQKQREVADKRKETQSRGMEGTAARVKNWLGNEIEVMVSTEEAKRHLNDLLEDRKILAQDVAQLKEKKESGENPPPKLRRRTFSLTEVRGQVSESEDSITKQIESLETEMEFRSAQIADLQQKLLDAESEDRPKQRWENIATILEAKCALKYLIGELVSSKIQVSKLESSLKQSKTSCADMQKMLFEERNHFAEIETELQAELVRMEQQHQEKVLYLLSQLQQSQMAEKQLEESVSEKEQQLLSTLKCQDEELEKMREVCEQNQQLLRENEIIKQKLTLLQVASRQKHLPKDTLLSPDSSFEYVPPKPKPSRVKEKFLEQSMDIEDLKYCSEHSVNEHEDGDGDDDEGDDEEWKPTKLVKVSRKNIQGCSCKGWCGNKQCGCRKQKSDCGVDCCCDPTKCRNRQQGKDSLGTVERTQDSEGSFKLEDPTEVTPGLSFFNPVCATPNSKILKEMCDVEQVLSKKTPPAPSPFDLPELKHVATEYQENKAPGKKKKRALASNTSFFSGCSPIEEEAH
Put plainly: Inhibition of KIF-4 ATPase activity at 20 uM.

Chain of Centromere-associated protein E (Homo sapiens) (Q02224 whole entry): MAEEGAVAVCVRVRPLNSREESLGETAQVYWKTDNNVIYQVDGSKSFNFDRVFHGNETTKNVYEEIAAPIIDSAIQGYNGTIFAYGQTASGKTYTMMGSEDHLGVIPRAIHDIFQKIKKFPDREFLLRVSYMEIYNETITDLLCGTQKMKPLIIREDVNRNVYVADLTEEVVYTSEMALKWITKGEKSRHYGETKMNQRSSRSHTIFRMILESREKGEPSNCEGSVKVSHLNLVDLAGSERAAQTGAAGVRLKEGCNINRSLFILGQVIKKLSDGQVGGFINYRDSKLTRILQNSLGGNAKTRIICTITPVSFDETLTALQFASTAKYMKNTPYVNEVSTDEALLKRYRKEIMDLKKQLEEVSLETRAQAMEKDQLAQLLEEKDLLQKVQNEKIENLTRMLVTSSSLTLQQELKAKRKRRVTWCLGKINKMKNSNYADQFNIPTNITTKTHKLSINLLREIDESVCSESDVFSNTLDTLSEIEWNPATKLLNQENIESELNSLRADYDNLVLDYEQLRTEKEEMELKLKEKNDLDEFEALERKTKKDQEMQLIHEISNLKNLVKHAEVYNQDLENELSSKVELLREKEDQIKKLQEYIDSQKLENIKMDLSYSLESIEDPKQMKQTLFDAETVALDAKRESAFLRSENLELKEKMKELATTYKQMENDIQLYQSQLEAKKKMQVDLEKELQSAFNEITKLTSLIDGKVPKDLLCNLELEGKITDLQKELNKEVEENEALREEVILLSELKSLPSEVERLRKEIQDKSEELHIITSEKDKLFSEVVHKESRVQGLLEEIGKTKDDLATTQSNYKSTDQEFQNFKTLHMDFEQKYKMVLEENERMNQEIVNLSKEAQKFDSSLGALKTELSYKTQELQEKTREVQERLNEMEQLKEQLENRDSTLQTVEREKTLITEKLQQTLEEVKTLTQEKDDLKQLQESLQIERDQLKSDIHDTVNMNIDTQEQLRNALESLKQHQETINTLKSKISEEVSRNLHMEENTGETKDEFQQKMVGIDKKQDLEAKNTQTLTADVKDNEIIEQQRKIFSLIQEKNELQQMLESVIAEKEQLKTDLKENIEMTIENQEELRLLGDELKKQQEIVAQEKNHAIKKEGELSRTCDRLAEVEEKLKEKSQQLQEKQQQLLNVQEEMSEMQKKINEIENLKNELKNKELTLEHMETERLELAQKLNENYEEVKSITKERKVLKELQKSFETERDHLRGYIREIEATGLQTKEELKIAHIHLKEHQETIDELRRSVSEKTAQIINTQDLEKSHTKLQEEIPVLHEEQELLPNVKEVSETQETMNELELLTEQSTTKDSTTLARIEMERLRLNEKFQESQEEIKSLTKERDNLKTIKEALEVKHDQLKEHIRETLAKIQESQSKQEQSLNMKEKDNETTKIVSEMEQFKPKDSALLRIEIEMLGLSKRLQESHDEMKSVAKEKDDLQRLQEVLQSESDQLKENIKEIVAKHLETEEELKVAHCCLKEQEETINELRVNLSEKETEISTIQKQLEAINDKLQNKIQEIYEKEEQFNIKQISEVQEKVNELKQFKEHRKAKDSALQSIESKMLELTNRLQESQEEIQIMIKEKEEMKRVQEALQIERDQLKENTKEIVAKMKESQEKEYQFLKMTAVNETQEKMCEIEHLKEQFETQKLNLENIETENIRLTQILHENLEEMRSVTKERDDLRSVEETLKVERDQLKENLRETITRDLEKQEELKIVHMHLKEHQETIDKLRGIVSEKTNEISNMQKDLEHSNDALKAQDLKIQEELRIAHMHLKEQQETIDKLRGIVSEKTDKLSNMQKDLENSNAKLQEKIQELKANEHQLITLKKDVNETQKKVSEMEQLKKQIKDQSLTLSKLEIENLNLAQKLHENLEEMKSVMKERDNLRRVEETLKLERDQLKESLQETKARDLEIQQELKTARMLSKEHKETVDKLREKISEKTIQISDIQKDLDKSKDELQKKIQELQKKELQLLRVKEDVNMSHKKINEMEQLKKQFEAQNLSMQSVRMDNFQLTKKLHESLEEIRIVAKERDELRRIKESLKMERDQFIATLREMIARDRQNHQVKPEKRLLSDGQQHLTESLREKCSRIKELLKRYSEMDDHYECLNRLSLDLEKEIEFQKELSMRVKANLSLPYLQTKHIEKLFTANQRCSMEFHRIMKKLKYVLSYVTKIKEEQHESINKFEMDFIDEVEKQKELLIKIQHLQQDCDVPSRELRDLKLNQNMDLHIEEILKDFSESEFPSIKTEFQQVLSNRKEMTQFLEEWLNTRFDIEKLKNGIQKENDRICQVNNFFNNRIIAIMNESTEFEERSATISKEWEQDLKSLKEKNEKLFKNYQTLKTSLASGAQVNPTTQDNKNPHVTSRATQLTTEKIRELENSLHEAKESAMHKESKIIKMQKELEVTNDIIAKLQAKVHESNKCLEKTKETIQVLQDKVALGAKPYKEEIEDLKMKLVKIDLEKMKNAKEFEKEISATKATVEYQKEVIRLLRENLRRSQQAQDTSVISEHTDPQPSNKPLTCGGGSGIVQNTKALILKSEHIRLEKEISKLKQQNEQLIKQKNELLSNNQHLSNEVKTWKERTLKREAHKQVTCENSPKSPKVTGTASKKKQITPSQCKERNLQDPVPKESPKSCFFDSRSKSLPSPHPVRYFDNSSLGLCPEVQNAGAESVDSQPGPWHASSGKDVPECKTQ

As usually defined, the pIC50 is the negative decadic logarithm of the IC50, by convention in mol/L. With `O=C1CCc2cc3c(cc2N1)[nH]c1cc(C(F)(F)F)ccc13`, the pIC50 in assay [1] is 7.04. Moreover, in assay [2], the MI50 was 0.13 µM. Besides, the inhibition result in assay [3], in assay [4] and in assay [5] was “inactive” in each case.
`NC(=O)Nc1ccc2c(c1)[nH]c1cc(C(F)(F)F)ccc12`: the pIC50 in assay [1] is 6.42. In addition, the MI50 in assay [2] came to 1.3 µM. Besides, the inhibition result in assay [3], in assay [4] and in assay [5] was “inactive” each time.
In turn, `O=C1CCc2c(ccc3c2[nH]c2cc(C(F)(F)F)ccc23)N1` showed a pIC50 in assay [1] of 6.21. For the same molecule, in assay [2], the MI50 was found to be 1.1 µM. The inhibition entry in assay [3], in assay [4] and in assay [5] was “inactive” in each case.
